Experimental data as given in paper PMC7723234 (Journal of medicinal chemistry, 2019).
“Also recorded” adds a separate entry of the source.

Assays:
[1] = tested on: caspase 3 and 7 activity in SW620 tumor organoids; assay: Tumor organoid caspase 3/7 activity; format: cell-based; conditions: higher doses, vs DMSO
In short: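 SW620 cells were seeded at 2,000/well in round-bottom ultra-low-attachment 384-well plates in RPMI-1640 with 5% FBS and 2% Matrigel, grown 72 h, then treated with a range of doses for 72 h. Caspase-Glo 3/7 was added 1:1, plates shaken 30 min, and luminescence read. Staurosporine served as positive control and 0.4% DMSO as negative control.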

hTopoIIα = hTopoIIα (Homo sapiens, UniProt P11388); assay: TOP2A ATPase assay; format: biochemical; conditions: ATP hydrolysis, Vmax unchanged, KM shifts
hTopoIIα, sequence (P11388 whole entry): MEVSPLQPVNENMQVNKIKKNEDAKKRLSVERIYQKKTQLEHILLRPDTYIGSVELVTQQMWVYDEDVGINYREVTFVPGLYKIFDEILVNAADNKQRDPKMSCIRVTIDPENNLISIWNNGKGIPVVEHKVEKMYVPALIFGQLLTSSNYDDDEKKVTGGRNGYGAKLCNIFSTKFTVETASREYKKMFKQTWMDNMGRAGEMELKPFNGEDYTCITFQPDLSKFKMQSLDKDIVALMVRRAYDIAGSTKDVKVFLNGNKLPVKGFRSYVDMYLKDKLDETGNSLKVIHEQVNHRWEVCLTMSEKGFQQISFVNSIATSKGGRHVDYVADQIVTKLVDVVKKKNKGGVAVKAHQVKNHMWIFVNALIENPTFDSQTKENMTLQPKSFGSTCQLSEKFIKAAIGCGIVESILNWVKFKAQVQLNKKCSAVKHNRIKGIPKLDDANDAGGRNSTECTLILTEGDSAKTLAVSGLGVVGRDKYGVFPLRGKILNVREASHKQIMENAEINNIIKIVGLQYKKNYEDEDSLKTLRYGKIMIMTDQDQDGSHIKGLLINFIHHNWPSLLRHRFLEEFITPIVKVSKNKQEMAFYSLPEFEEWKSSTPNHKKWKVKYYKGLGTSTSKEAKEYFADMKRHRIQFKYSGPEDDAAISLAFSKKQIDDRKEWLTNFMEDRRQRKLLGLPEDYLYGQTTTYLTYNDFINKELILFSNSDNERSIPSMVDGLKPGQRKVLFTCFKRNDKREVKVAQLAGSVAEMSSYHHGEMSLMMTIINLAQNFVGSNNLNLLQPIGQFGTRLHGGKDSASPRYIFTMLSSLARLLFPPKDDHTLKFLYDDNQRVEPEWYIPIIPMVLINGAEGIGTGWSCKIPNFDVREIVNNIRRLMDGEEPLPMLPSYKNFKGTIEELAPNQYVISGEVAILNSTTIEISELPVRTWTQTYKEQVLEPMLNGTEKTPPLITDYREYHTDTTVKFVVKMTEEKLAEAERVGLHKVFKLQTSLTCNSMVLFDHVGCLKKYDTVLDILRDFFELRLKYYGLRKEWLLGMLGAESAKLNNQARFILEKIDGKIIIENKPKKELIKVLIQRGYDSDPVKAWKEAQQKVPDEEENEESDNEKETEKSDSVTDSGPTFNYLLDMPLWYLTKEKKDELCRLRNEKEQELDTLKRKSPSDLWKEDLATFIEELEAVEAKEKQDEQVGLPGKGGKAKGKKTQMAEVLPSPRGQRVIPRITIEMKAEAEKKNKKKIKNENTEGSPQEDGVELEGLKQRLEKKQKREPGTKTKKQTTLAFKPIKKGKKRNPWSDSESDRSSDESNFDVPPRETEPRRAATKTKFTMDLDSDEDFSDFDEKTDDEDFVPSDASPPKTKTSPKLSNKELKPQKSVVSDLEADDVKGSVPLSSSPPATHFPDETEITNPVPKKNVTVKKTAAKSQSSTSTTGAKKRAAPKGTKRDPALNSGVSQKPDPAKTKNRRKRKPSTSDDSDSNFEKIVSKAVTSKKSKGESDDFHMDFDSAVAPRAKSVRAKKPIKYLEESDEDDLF

In vivo PK studies = conditions: female CD-1 mice, single IP 50 mg/kg, plasma
In short: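 Female CD-1 mice got one IP dose of 50 mg/kg in 100% DMSO. Blood was sampled from 0.25–24 h, three mice per time point (21 per compound), into sodium heparin. Plasma was spun out (1800xg, 10 min, 4 °C), frozen at −80 °C, mixed 1:1 with ACN acidified with formic or trifluoroacetic acid (0.1%, varying by compound), centrifuged and analysed by LC-MS/MS.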

Human TOP2A = Human TOP2A (Homo sapiens, UniProt P11388); assay: TOP2A decatenation assay; format: biochemical; conditions: screen at 30 μM / SAR discussion
Human TOP2A, sequence (P11388 whole entry): as above
In short: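 For screening, TOP2A (3U/reaction) was preincubated 20 min at 37 °C with 30 μM test compound in 1.2% DMSO. Then 2 mM ATP and 35 ng kDNA were added for 1 h at 37 °C. Products ran on 0.8% agarose in TBE with 0.2 μg/mL ethidium bromide (1 h, 100 V), and decatenated bands were compared with vehicle. Dose-responses used 2-fold dilutions (58.6 nM–30 μM) and 4U enzyme.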

SW620 = assay: γ-H2AX DNA damage assay; format: cell-based; conditions: concentration range 0–40 μM
[2] = tested on: TOP2A-dependent TCF-transcription in SW620-TOP tumor organoids; assay: 3D tumor organoid TOPflash reporter assay; format: cell-based
In short: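 SW620 cells stably carrying pCDH-TOPflash-luc-EF1-puro were seeded at 5,000 cells/well in ultra-low-attachment U-bottom wells, centrifuged, given 2% Matrigel (final) and grown 72 h in phenol red-free RPMI-1640 with 5% FBS. Organoids were treated 72 h. One-Glo luciferase and CellTiter-Glo 3D were added 1:1 and luminescence read. TCF signal was normalised to viability, then to DMSO controls.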

[3] = Microsome stability studies; format: in vitro ADME; conditions: mouse microsomes; for microsomal stability (in words): Phase I, 0 to 60 min
In short: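 Female CD-1 mouse liver microsomes (0.5 mg/mL) with 1.5 mM NADPH in 0.1 M phosphate buffer, pH 7.4, were pre-warmed 5 min at 37 °C. Reactions were started with 1 μg/mL test compound and run at 37 °C. Aliquots taken over 0–60 min were quenched with equal-volume acetonitrile and centrifuged (20,000g, 10 min) for LCMS. Compound-stability controls under reaction conditions were included.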

SW620 tumor organoids = assay: SW620 tumor organoid growth in volume; format: cell-based; conditions: 72 h, vs DMSO
SW620 cells = assay: Tumor organoid CSC stemness assay; format: cell-based; conditions: SW620 cells pretreated 24 h, colonies over seven days, vs DMSO
[4] = Compound aqueous solubility in PBS; format: physicochemical; conditions: ratio to prototype 7
In short: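 Test compound (1 mg) was dissolved in 200 μL 10% DMSO in PBS, pH 7.4, and equilibrated as for the 1-propanol solutions (18 h, 25 °C), then centrifuged. The UV absorption spectrum was compared with a fully saturated 1-propanol solution, and solubility was calculated by linear regression.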

[5] = tested on: TOP2A mediated TCF-transcription; conditions: cited from earlier work
[6] = cited from earlier work
[7] = cited from earlier work; remark: listed apart in the source

CC(=O)Nc1ccc2c(-c3cc(F)ccc3O)ccnc2c1O [Compound 7, 7-Acetamido-4-(5-fluoro-2-hydroxyphenyl)-8-hydroxyquinoline]
induction of apoptosis (caspase 3 and 7 cleavage) in words [1]: induce apoptosis | mode of TOP2A inhibition (hTopoIIα): competitive mode of inhibition | CL (In vivo PK studies): 64.5 mL/min/kg | inhibition of TOP2A decatenation (in words) (Human TOP2A): complete inhibition | DNA double stranded breaks (H2AX S139 phosphorylation immunofluorescence) (SW620): do not cause DNA DSBs | inhibition of TOP-activity (TOPflash) in words [2]: significantly inhibit | microsomal stability (in words) [3]: metabolized faster within the first 30 minutes | tumor organoid growth in volume (SW620 tumor organoids): significantly inhibited tumor organoid growth | colony formation (clonogenic assay) (SW620 cells): inhibit colony formation

CC(=O)Nc1ccc2c(-c3ccccc3)ccnc2c1O [Compound 28, 7-Acetamido-4-(phenyl)-8-hydroxyquinoline]
microsomal stability (in words) [3]: biphasic kinetics

CC(=O)Nc1ccc2c(-c3ccc(F)cc3)ccnc2c1O [Compound 30, 7-Acetamido-4-(4-fluorophenyl)-8-hydroxyquinoline]
inhibition of TOP2A decatenation (in words) (Human TOP2A): activity is lost

CC(=O)Nc1ccc2c(-c3cccc(C(F)(F)F)c3)ccnc2c1O [Compound 31, 7-Acetamido-4-((3-trifluoromethyl)phenyl)-8-hydroxyquinoline]
inhibition of TOP2A decatenation (in words) (Human TOP2A): excellent inhibitory activity | microsomal stability (in words) [3]: not readily transformed by Phase I metabolic enzymes

CC(=O)Nc1ccc2c(-c3ccc(C(F)(F)F)cc3)ccnc2c1O [Compound 32, 7-Acetamido-4-((4-trifluoromethyl)phenyl)-8-hydroxyquinoline]
inhibition of TOP2A decatenation (in words) (Human TOP2A): excellent inhibitory activity

CC(=O)Nc1ccccc1-c1ccnc2c(O)c(NC(C)=O)ccc12 [Compound 34, 7-Acetamido-4-(2-acetamidophenyl)-8-hydroxyquinoline]
inhibition of TOP2A decatenation (in words) (Human TOP2A): significant loss of activity

CC(=O)Nc1ccc(-c2ccnc3c(O)c(NC(C)=O)ccc23)cc1 [Compound 35, 7-Acetamido-4-(4-acetamidophenyl)-8-hydroxyquinoline]
inhibition of TOP2A decatenation (in words) (Human TOP2A): restored inhibitory activity | microsomal stability (in words) [3]: not readily transformed by Phase I metabolic enzymes

CC(=O)Nc1cccc(-c2ccnc3c(O)c(NC(C)=O)ccc23)c1 [Compound 36, 7-Acetamido-4-(3-acetamidophenyl)-8-hydroxyquinoline]
inhibition of TOP2A decatenation (in words) (Human TOP2A): significant loss of activity

CC(=O)Nc1ccc2c(-c3cc(C(F)(F)F)ccc3O)ccnc2c1O [Compound 37, 7-Acetamido-4-(2-hydroxy-5-trifluoromethylphenyl)-8-hydroxyquinoline]
inhibition of TOP2A decatenation (in words) (Human TOP2A): excellent inhibitory activity

CC(=O)Nc1ccc2c(-c3cc(Cl)ccc3O)ccnc2c1O [Compound 38, 7-Acetamido-4-(5-chloro-2-hydroxyphenyl)-8-hydroxyquinoline]
inhibition of TOP2A decatenation (in words) (Human TOP2A): did not inhibit

O=C(CCN1CCOCC1)Nc1ccc2c(-c3cc(F)ccc3O)ccnc2c1O [Compound 42, 4-(5-fluoro-2-hydroxyphenyl)-8-hydroxy-7-(3-(morpholin-4-yl)propanamido)quinoline]
induction of apoptosis (caspase 3 and 7 cleavage) in words [1]: induce apoptosis | CL (In vivo PK studies): 62.2 mL/min/kg | microsomal stability (in words) [3]: least stable | tumor organoid growth in volume (SW620 tumor organoids): significantly inhibited tumor organoid growth | solubility in PBS compared to prototype 7 [4]: 3.4 times

CC(=O)Nc1ccc2c(-c3cc4ccccc4o3)ccnc2c1O [Compound 53, 7-Acetamido-4-(2-benzofuranyl)-8-hydroxyquinoline]
CL (In vivo PK studies): 283.2 mL/min/kg | inhibition of TOP2A decatenation (in words) (Human TOP2A): complete inhibitory activity | microsomal stability (in words) [3]: not readily transformed by Phase I metabolic enzymes

CC(=O)Nc1ccc2c(-c3cc4ccccc4s3)ccnc2c1O [Compound 54, 7-Acetamido-4-(benzo[b]thiophen-2-yl)-8-hydroxyquinoline]
inhibition of TOP2A decatenation (in words) (Human TOP2A): inhibition was lost

CC(=O)Nc1ccc2c(-c3ccco3)ccnc2c1O [Compound 55, 7-Acetamido-4-(2-furanyl)-8-hydroxyquinoline]
inhibition of TOP2A decatenation (in words) (Human TOP2A): significant loss of activity

CC(=O)Nc1ccc2c(-c3ccsc3)ccnc2c1O [Compound 58, 7-Acetamido-4-(thiophen-3-yl)-8-hydroxyquinoline]
inhibition of TOP2A decatenation (in words) (Human TOP2A): improves activity compared to the 3-furanyl analog 56 | microsomal stability (in words) [3]: metabolized faster within the first 30 minutes; also recorded: biphasic kinetics

O=C(CN1CCOCC1)Nc1ccc2c(-c3cc4ccccc4o3)ccnc2c1O [Compound 60, 4-(2-benzofuranyl)-8-hydroxy-7-(2-(morpholin-4-yl)acetamido)quinoline]
induction of apoptosis (caspase 3 and 7 cleavage) in words [1]: induce apoptosis | CL (In vivo PK studies): 137 mL/min/kg | microsomal stability (in words) [3]: not readily transformed by Phase I metabolic enzymes | tumor organoid growth in volume (SW620 tumor organoids): significantly inhibited tumor organoid growth

O=C(CCN1CCOCC1)Nc1ccc2c(-c3cc4ccccc4o3)ccnc2c1O [Compound 61, 4-(2-benzofuranyl)-8-hydroxy-7-(3-(morpholin-4-yl)propanamido)quinoline]
CL (In vivo PK studies): 61.8 mL/min/kg | half-life at 1 μg/mL ([3]; female, CD-1, mouse, pH 7.4): 15 min | microsomal stability (in words) [3]: not readily transformed by Phase I metabolic enzymes

COc1cc([C@@H]2c3cc4c(cc3[C@@H](O[C@@H]3O[C@@H]5CO[C@@H](C)O[C@H]5[C@H](O)[C@H]3O)[C@H]3COC(=O)[C@H]23)OCO4)cc(OC)c1O [etoposide]
effect on TOP2A mediated TCF-transcription [5]: do not inhibit

O=C1NC(=S)NC(=O)C1C(=O)Nc1ccccc1 [merbarone]
effect on TOP2A mediated TCF-transcription [5]: do not inhibit

Cn1ccc2c(c1=O)C(=O)c1nccc3c1c-2nc1ccccc13 [neo, neoamphimedine]
solubility in water [6]: insoluble | effect on TOP2A mediated TCF-transcription [5]: prevents TCF-transcription | mode of TOP2A inhibition (hTopoIIα): competitive mode of inhibition | DNA double stranded breaks (H2AX S139 phosphorylation immunofluorescence) (SW620): do not cause DNA DSBs | metabolic stability [7]: metabolically unstable
